Experimental findings from BindingDB's records for doi:10.1016/j.bmcl.2019.126908 (University of California Davis, 2020) are described below.

In this assay the target is T1, Bifunctional epoxide hydrolase 2 (Homo sapiens, UniProt P34913).
T1 sequence (P34913 whole entry): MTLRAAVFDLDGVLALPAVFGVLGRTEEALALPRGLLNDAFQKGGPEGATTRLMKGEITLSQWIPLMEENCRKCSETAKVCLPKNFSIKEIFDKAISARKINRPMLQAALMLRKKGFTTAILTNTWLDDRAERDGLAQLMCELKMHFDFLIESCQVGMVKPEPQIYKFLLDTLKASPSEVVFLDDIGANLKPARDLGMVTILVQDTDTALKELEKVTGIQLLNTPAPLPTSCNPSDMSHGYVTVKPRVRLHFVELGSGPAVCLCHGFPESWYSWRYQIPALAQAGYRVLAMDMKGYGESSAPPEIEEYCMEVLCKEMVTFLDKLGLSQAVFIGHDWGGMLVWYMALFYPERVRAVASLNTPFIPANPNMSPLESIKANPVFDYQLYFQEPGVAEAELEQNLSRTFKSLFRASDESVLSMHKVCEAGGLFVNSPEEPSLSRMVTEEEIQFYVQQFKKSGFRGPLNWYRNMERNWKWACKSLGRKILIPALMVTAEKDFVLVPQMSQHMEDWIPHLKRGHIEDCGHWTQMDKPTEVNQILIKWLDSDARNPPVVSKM
Briefly: Inhibition of human soluble epoxide hydrolase by kinetic fluorescent assay. The procedure, abridged:
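Kinetic fluorescent read-out; each value is the mean of three separate experiments.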

pIC50: −log10 of the molar value.

With `O=C(Nc1ccc(C23CC4CC(CC(C4)C2)C3)cc1)Nc1ccccc1F`, the pIC50 is 7.03.

`CC(NC(=O)Nc1ccccc1F)C12CC3CC(CC(C3)C1)C2` (configuration not stated) showed a negative logarithm of the IC50 (pIC50) of 7.25.

What is called pIC50 is the IC50 on a negative log10 scale, so that one unit is a factor of ten. Read a high pIC50 as a low IC50.
